Assay results from ChEMBL document CHEMBL5303300, “EUbOPEN Chemogenomics Library - Multiplex” (2023).
“And” between values parts separate entries of the source, which are not always exact repeats. Identical values can stand only once.

System: U2OS
Assay: Multiplex assay against U2OS
Assay type: toxicity, cell-based
Conditions: human, number of replicates 2
Outline: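 Values for tubulin, mitochondrial-mass and membrane-permeability phenotypes are per cents of cells with healthy nuclei. These cells were identified by CellPathfinder machine-learning gating of live cells that had been stained at seeding with Hoechst33342, BioTracker Green Microtubule Cytoskeleton Dye, MitoTracker Red and Annexin V Alexa Fluor 680 and imaged on a CQ1 microscope at 37°C and 5% CO2 after compound addition. The gating first set Hoechst high-intensity objects apart from normal cells, then split normal cells into healthy, pyknosed or fragmented nuclei, and pyknosed cells into mitotic or apoptotic.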

[1] = 12 h, 1 µM, compound concentration 1 uM
[2] = 12 h, 10 µM, compound concentration 10 uM
[3] = 24 h, 1 µM, compound concentration 1 uM
[4] = 24 h, 10 µM, compound concentration 10 uM
[5] = 48 h, 1 µM, compound concentration 1 uM
[6] = 48 h, 10 µM, compound concentration 10 uM

SMILES: COc1ccncc1C(=O)NC(=O)Nc1ccc(-c2ccccc2)c(C(F)(F)F)c1
- Population Apoptotic (%) [1]: 33% and 36%
- Population Healthy Nuclei (%) [1]: 65% and 86%
- Population Hoechst High Intensity Objects (%) [1]: 0%
- Population Membrane Permeable-Phenotype (%) [1]: 0% and 1%
- Population Mitochondria Different-Phenotype (%) [1]: 0% and 1%
- Population Mitotic Cells (%) [1]: 66% and 63%
- Population Normal (%) [1]: 100%
- Population Pyknosed Nuclei (%) [1]: 11% and 9%
- Population Tubulin-Different-Phenotype (%) [1]: 58% and 88%
- Population Apoptotic (%) [2]: 25% and 33%
- Population Fragmented Nuclei (%) [2]: 8% and 2%
- Population Healthy Nuclei (%) [2]: 75% and 88%
- Population Hoechst High Intensity Objects (%) [2]: 0%
- Population Membrane Permeable-Phenotype (%) [2]: 2% and 1%
- Population Mitochondria Different-Phenotype (%) [2]: 2% and 1%
- Population Mitotic Cells (%) [2]: 75% and 66%
- Population Normal (%) [2]: 100%
- Population Pyknosed Nuclei (%) [2]: 16% and 9%
- Population Tubulin-Different-Phenotype (%) [2]: 67% and 78%
- Population Apoptotic (%) [3]: 66% and 57%
- Population Healthy Nuclei (%) [3]: 63% and 90%
- Population Hoechst High Intensity Objects (%) [3]: 0%
- Population Membrane Permeable-Phenotype (%) [3]: 4% and 2%
- Population Mitochondria Different-Phenotype (%) [3]: 0% and 1%
- Population Mitotic Cells (%) [3]: 33% and 42%
- Population Normal (%) [3]: 100%
- Population Pyknosed Nuclei (%) [3]: 15% and 6%
- Population Tubulin-Different-Phenotype (%) [3]: 62% and 89%
- Population Apoptotic (%) [4]: 66% and 31%
- Population Fragmented Nuclei (%) [4]: 1% and 3%
- Population Healthy Nuclei (%) [4]: 93% and 90%
- Population Hoechst High Intensity Objects (%) [4]: 0%
- Population Membrane Permeable-Phenotype (%) [4]: 5% and 0%
- Population Mitochondria Different-Phenotype (%) [4]: 0%
- Population Mitotic Cells (%) [4]: 33% and 68%
- Population Normal (%) [4]: 100%
- Population Pyknosed Nuclei (%) [4]: 5% and 6%
- Population Tubulin-Different-Phenotype (%) [4]: 72% and 79%
- Population Apoptotic (%) [5]: 60% and 43%
- Population Healthy Nuclei (%) [5]: 70% and 90%
- Population Hoechst High Intensity Objects (%) [5]: 0%
- Population Membrane Permeable-Phenotype (%) [5]: 2% and 1%
- Population Mitochondria Different-Phenotype (%) [5]: 2% and 0%
- Population Mitotic Cells (%) [5]: 40% and 56%
- Population Normal (%) [5]: 100%
- Population Pyknosed Nuclei (%) [5]: 10% and 7%
- Population Tubulin-Different-Phenotype (%) [5]: 65% and 90%
- Population Apoptotic (%) [6]: 23% and 69%
- Population Fragmented Nuclei (%) [6]: 7% and 2%
- Population Healthy Nuclei (%) [6]: 81% and 93%
- Population Hoechst High Intensity Objects (%) [6]: 0%
- Population Membrane Permeable-Phenotype (%) [6]: 0%
- Population Mitochondria Different-Phenotype (%) [6]: 0%
- Population Mitotic Cells (%) [6]: 76% and 30%
- Population Normal (%) [6]: 100% and 99%
- Population Pyknosed Nuclei (%) [6]: 10% and 4%
- Population Tubulin-Different-Phenotype (%) [6]: 83%
